Results: ChEMBL document CHEMBL3875204, “Structure-guided development of covalent TAK1 inhibitors” (Bioorg Med Chem, 2017)
The source made the active and inactive calls. The calls are words filed in the database; no cut-off is given here.

What was measured:
[1] = Half life in mouse liver microsomes by LC-MS/MS analysis; format: ADME
[2] = target: Dual specificity mitogen-activated protein kinase kinase 1 (Homo sapiens, UniProt Q02750); assay: Inhibition of full length recombinant human His-tagged MEK1 expressed in baculovirus expression system after 1 hr by TR-FRET based LanthaScreen assay
[3] = target: Mitogen-activated protein kinase 1 (Homo sapiens, UniProt P28482); assay: Inhibition of full length recombinant human GST-tagged ERK2 expressed in Escherichia coli using Ser/Thr 03 as substrate after 1 hr by Z'-Lyte assay
In short: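 Z'-Lyte FRET activity assay run per the supplier's protocol, with ATP near the kinase's Km.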

[4] = target: T1, Mitogen-activated protein kinase kinase kinase 7 (Homo sapiens) (UniProt O43318); settings: 10 uM
T1 sequence (whole entry): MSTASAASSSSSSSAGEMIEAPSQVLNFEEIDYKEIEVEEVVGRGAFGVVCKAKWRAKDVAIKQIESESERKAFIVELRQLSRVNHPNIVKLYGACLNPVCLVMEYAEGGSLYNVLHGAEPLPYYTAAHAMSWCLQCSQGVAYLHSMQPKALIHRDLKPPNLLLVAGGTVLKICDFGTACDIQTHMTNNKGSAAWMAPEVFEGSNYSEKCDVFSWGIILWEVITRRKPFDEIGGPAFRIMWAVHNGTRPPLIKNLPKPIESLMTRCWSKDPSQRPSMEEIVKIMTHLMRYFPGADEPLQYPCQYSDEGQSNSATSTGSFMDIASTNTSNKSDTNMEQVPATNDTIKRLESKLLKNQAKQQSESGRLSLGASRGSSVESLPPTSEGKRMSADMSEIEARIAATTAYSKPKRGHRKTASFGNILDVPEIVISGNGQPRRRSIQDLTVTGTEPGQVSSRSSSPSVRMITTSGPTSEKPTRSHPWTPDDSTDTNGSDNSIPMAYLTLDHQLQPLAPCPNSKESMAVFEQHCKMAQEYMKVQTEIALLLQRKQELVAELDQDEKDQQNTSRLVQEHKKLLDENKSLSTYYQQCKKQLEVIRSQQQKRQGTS

[5] = target: T2, Mitogen-activated protein kinase kinase kinase 7 (Homo sapiens, UniProt O43318); assay: Time-dependent inhibition of TAB1 fused TAK1 (unknown origin) using FAM-LRRKtide as substrate by mobility shift assay
T2 sequence (O43318 whole entry): T1 sequence (whole entry)

[6] = target: T1, Mitogen-activated protein kinase kinase kinase 7 (Homo sapiens)
[7] = target: T1, Mitogen-activated protein kinase kinase kinase 7 (Homo sapiens); assay: Binding affinity to full length recombinant human GST-tagged TAK1 expressed in baculovirus expression system assessed as labeling of Cys-174 residue after 1 hr by mass spectrometric analysis
[8] = target: T2, Mitogen-activated protein kinase kinase kinase 7; assay: Inhibition of full length recombinant human GST-tagged TAK1 expressed in baculovirus expression system after 1 hr by TR-FRET based LanthaScreen assay
[9] = target: Wee1-like protein kinase (Homo sapiens) (UniProt P30291); assay: Inhibition of human WEE1 (M291 to K575 residues) expressed in bacterial expression system at 1 uM by KINOMEScan assay
In short: (§1)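 KINOMEscan in vitro ATP-site competition binding, screened across a 468-kinase and mutant panel at a single concentration of 1 μM. Read-out is a binding or inhibition score […].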

[10] = target: Protein-tyrosine kinase 2-beta (Homo sapiens) (UniProt Q14289); assay: Inhibition of full length human PYK2 (M1 to E967 residues) expressed in bacterial expression system at 1 uM by KINOMEScan assay; in short: as §1
[11] = target: T3, Mitogen-activated protein kinase kinase kinase 3 (Homo sapiens) (UniProt Q99759); assay: Inhibition of human MAP3K3 (E320 to Y626 residues) expressed in mammalian expression system at 1 uM by KINOMEScan assay; in short: as §1
T3 sequence (whole entry): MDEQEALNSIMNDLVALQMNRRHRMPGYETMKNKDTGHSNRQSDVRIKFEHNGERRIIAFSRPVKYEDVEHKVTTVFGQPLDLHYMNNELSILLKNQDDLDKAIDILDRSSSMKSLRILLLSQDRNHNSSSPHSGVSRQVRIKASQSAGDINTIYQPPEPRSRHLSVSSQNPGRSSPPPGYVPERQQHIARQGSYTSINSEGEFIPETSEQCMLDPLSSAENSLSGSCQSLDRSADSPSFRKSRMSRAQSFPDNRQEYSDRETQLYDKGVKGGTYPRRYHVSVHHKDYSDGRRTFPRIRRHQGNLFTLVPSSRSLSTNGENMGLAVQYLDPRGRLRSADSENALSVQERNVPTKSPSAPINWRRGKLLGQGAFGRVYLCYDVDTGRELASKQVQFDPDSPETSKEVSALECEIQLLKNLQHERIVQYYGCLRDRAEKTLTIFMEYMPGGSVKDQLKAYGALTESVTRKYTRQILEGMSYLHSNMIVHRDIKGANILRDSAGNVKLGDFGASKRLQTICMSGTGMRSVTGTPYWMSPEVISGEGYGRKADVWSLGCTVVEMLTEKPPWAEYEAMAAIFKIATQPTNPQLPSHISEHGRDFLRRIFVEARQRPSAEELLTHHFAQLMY

[12] = target: T4, Mitogen-activated protein kinase kinase kinase 2 (Homo sapiens) (UniProt Q9Y2U5); assay: Inhibition of human MAP3K2 (S315 to H619 residues) expressed in mammalian expression system at 1 uM by KINOMEScan assay; in short: as §1
T4 sequence (whole entry): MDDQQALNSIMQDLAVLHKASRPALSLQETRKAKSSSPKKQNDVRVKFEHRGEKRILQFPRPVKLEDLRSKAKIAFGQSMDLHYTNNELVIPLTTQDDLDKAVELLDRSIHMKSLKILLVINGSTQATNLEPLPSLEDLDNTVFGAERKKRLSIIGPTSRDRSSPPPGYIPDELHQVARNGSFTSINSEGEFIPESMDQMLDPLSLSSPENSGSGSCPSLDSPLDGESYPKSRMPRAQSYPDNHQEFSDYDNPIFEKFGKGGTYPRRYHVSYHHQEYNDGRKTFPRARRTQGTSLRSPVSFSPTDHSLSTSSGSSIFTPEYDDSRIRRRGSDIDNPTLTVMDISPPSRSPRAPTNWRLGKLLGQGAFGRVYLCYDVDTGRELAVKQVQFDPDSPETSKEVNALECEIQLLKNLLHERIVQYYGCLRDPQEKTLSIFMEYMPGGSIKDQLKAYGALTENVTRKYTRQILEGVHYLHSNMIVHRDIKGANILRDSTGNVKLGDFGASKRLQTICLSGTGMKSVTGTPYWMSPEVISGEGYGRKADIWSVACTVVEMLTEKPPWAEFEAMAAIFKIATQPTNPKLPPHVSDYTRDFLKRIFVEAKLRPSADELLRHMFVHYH

[13] = target: Wee1-like protein kinase 2 (Homo sapiens) (UniProt P0C1S8); assay: Inhibition of human WEE2 (M204 to K492 residues) expressed in bacterial expression system at 1 uM by KINOMEScan assay; in short: as §1
Chain of Wee1-like protein kinase 2 (Homo sapiens) (P0C1S8 whole entry, looked up, the tested form may be a part): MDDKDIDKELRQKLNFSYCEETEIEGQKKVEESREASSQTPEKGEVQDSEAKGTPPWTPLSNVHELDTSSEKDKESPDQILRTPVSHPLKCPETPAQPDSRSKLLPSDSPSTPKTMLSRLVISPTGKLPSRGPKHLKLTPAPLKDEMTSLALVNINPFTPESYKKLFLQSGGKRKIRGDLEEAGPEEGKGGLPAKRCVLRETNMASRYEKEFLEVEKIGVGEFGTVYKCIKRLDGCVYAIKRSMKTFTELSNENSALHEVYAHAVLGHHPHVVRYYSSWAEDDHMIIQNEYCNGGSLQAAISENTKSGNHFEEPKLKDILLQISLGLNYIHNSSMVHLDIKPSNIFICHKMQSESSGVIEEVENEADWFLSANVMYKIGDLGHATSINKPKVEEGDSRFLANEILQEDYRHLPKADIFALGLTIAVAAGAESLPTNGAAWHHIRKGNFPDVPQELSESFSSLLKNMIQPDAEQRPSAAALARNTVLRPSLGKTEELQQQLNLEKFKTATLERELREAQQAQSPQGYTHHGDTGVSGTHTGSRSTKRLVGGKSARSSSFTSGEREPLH

Chain of Dual specificity mitogen-activated protein kinase kinase 1 (Q02750 whole entry): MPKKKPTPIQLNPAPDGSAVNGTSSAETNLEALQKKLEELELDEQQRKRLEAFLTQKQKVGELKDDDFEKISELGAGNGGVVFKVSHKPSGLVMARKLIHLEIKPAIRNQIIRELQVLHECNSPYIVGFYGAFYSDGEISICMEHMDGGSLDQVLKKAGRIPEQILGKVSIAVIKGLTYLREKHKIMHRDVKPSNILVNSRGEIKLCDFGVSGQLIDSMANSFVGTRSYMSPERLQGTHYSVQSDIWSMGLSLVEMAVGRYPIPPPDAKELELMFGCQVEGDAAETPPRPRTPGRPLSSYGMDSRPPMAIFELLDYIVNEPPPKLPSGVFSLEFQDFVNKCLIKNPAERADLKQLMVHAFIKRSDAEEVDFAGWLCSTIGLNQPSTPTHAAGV
Chain of Mitogen-activated protein kinase 1 (P28482 whole entry): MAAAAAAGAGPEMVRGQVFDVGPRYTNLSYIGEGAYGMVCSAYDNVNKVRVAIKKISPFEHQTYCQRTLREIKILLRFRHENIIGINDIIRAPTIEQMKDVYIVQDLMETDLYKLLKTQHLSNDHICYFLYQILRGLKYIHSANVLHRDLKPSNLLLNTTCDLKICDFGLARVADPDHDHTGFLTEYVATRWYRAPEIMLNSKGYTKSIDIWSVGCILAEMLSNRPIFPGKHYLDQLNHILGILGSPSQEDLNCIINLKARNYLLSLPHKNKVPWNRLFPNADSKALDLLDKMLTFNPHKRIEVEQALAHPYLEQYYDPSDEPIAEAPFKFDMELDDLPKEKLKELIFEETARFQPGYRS
Chain of Protein-tyrosine kinase 2-beta (Homo sapiens) (Q14289 whole entry, looked up, the tested form may be a part): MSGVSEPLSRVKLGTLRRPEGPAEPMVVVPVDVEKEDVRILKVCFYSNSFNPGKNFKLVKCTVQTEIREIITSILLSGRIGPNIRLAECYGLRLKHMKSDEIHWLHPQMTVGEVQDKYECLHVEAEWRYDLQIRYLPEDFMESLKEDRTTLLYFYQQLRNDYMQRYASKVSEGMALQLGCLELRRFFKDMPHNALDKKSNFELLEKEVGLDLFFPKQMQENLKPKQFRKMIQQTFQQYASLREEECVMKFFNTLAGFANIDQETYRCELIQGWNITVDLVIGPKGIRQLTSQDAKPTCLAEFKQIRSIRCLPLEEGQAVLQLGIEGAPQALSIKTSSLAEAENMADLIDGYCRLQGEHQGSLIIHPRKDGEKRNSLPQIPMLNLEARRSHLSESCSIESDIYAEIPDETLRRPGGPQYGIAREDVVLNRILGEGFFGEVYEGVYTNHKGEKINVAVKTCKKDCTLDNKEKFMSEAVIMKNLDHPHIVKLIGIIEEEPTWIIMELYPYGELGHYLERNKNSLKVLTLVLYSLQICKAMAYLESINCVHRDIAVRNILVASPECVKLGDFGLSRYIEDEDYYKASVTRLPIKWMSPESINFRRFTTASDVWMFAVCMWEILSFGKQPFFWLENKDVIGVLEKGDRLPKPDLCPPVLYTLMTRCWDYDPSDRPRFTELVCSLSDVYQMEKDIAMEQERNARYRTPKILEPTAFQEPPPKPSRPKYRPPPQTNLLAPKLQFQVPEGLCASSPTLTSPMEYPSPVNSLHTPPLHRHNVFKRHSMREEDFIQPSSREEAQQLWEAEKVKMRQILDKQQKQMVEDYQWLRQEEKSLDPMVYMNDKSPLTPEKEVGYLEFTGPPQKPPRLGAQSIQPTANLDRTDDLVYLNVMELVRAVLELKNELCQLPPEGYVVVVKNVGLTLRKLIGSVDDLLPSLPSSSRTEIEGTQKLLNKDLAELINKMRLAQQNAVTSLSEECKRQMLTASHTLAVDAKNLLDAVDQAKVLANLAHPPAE
Chain of Wee1-like protein kinase (Homo sapiens) (P30291 whole entry, looked up, the tested form may be a part): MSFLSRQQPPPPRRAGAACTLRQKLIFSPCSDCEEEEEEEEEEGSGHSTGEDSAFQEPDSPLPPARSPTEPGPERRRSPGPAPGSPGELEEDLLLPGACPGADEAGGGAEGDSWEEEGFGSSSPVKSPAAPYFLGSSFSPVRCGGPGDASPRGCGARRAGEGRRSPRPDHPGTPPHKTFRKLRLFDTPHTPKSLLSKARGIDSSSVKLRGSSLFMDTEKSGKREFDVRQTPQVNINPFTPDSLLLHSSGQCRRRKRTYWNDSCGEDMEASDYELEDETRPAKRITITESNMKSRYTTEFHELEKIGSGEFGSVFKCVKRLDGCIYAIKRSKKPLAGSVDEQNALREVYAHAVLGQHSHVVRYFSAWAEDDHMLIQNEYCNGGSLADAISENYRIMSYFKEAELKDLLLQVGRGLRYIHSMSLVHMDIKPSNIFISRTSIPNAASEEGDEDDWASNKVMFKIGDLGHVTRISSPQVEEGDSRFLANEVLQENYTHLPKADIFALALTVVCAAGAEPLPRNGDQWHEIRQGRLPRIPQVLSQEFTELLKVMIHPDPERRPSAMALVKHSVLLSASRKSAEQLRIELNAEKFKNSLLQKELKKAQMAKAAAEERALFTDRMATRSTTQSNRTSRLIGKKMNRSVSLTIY

Row | SMILES | t1/2 [1] [min] | IC50 [2] [nM] | IC50 [3] [nM] | other results
1 | C=CC(=O)Nc1ccccc1Oc1nc(Nc2ccc(N3CCN(C)CC3)cc2)ncc1OC | 15.3 | 1300 | 1670 | 
2 | C=CC(=O)Nc1ccccc1Oc1nc(Nc2ccc(N3CCN(C)CC3)cc2)ncc1C1CC1 | 12.8 | 763 | 5600 | 
3 | C=CC(=O)Nc1ccccc1Oc1nc(Nc2ccc(N3CCN(C)CC3)cc2)nc(N)c1Cl |  | > 10000 |  | 
4 | C=CC(=O)Nc1ccccc1Oc1nc(Nc2cnn(C3CCOCC3)c2)ncc1Cl | 4 | 8.2 | 4620 | 
5 | C=CC(=O)Oc1ccccc1Nc1nc(Nc2ccc(N3CCN(C)CC3)cc2)ncc1Cl | 5.7 | 16 | 277 | 
6 | COc1cc(O)c2c(c1)/C=C/C[C@H](O)[C@H](O)C(=O)/C=C\C[C@H](C)OC2=O |  | 2.9 | 738 | inhibition [4]: Active
7 | C=CC(=O)Nc1ccccc1Oc1ccnc(Nc2ccc(N3CCN(C)CC3)cc2)n1 |  | 4470 |  | 
8 | C=CC(=O)Nc1ccccc1Oc1nc(Nc2cnn(C(F)F)c2)ncc1Cl | 4.2 | 26 | 242 | 
9 | C=CC(=O)Nc1ccccc1Nc1nc(Nc2ccc(N3CCN(C)CC3)cc2)ncc1Cl | 10.8 | 142 | 1090 | IC50 [5]: 125 nM; Ki [5]: 160 nM; Kinact [6]: 1.1 ×10⁻³ /s
10 | C=CC(=O)Nc1ccccc1Oc1nc(Nc2ccc(N3CCN(C)CC3)cc2)ncc1Cl | 6.1 | 78 | 7000 | IC50 [5]: 360 nM; Activity [7]: Active
11 | C=CC(=O)Nc1cc(NC(C)=O)ccc1Oc1nc(Nc2ccc(N3CCN(C)CC3)cc2)ncc1Cl |  | 4810 |  | IC50 [8]: 1640 nM
12 | C=CC(=O)Nc1ccccc1-n1ccc2cnc(Nc3ccc(N4CCN(C)CC4)cc3)nc21 | 10.5 | 6810 | > 10000 | 
13 | C=CC(=O)Nc1ccccc1Oc1nc(Nc2cnn(CCOC)c2)ncc1Cl | 6.9 | 8.5 | 90.3 | IC50 [5]: 7.6 nM
14 | C=CC(=O)Nc1ccccc1Oc1nc(Nc2cnn(C)c2)ncc1Cl | 8.1 | 9.8 | 3140 | 
15 | CCC(=O)Nc1ccccc1Oc1nc(Nc2ccc(N3CCN(C)CC3)cc2)ncc1Cl |  | > 10000 |  | IC50 [8]: > 10000 nM
16 | C=CC(=O)Oc1ccccc1Nc1nc(Nc2ccc(N3CCN(C)CC3)cc2OC)ncc1Cl |  |  |  | IC50 [8]: 342 nM
17 | C=CC(=O)Nc1ccccc1Oc1nc(Nc2ccc(N3CCN(C)CC3)cc2)ncc1C | 8.8 | 1630 | 9230 | 
18 | CCC(=O)Nc1ccccc1Nc1nc(Nc2ccc(N3CCN(C)CC3)cc2)ncc1Cl |  |  |  | inhibition [9]: Active; inhibition [10]: Active; inhibition [11]: Active; inhibition [12]: Active; inhibition [13]: Active
19 | C=CC(=O)Oc1ccccc1Nc1nc(Nc2ccc(N3CCOCC3)cc2)ncc1Cl | 3.8 | 8.9 | 361 | 
20 | CN1CCN(c2ccc(Nc3ncc(Cl)c(Oc4ccccc4NC(=O)CCl)n3)cc2)CC1 | 3 | 2500 | > 10000 | IC50 [8]: 25 nM
21 | C=CC(=O)Nc1ccccc1Sc1nc(Nc2ccc(N3CCN(C)CC3)cc2)ncc1Cl |  | 2480 |  | 
22 | C=CC(=O)Oc1ccccc1Nc1nc(Nc2cccc(N3CCOCC3)c2)ncc1Cl | 23 | 11 | 736 | 
23 | C=CC(=O)Oc1ccccc1Nc1nc(Nc2cccc(N3CCN(C(C)=O)CC3)c2)ncc1Cl | < 1 | 9.5 | 225 | 
24 | C=CC(=O)Nc1ccc(Oc2nc(Nc3ccc(N4CCN(C)CC4)cc3)nc3[nH]ccc23)cc1 |  |  |  | IC50 [8]: 34 nM
